Laboratory results taken from ChEMBL document CHEMBL3860085, “Synthesis and evaluation of dihydropyrimidinone-derived selenoesters as multi-targeted directed compounds against Alzheimer's disease” (Bioorg Med Chem, 2016).

Columns and labels:
[1] = Antioxidant activity assessed as inhibition of Fe2+-induced thiobarbituric acid reactive substance formation in phospholipids extracted from egg yolk by measuring malondialdehyde levels per mg of triglycerides at 100 uM after 1 hr by UV-Vis spectrophotometric method (reference value: 8.17 +/- 0.32 nmol); assay type: functional
Method in brief: (§1)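 Egg-yolk phospholipids (isopropanol/water extract, pellet resuspended; 1 mg/mL triglycerides) incubated with or without fresh FeSO4 100 μM plus compound in 0.05 M potassium phosphate pH 7.5, 37°C 1 h. Acetic acid (pH 3.4) and 0.6% TBA added, 97°C 1 h, n-butanol extraction, A532 against MDA standard. Reported as nmol MDA/mg triglycerides. Mean ± SEM, n=3 in duplicate.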

[2] = Metal chelating activity assessed as compound-Fe2+ complex formation after 10 mins by UV-Vis spectrophotometer; assay type: physicochemical
Method in brief: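 Fe2+ chelation by modified Minotti–Aust method. Compounds 5–100 μM with Fe2+ 120 μM (final), 37°C 10 min, then 1,10-phenanthroline (0.25% w/v) added and A510 read. Methanol serves as control, BHT as reference chelator. % chelation = (A control − A sample)/A control × 100; EC50 derived. Mean ± SEM, n=3 in duplicate.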

Acetylcholinesterase = Acetylcholinesterase (Electrophorus electricus, UniProt O42275); assay: Inhibition of electric eel AChE using acetylthiocholine iodide as substrate preincubated for 15 mins followed by substrate addition measured every 15 secs for 5 to 10 mins by Ellman's method
Sequence of Acetylcholinesterase (O42275 whole entry): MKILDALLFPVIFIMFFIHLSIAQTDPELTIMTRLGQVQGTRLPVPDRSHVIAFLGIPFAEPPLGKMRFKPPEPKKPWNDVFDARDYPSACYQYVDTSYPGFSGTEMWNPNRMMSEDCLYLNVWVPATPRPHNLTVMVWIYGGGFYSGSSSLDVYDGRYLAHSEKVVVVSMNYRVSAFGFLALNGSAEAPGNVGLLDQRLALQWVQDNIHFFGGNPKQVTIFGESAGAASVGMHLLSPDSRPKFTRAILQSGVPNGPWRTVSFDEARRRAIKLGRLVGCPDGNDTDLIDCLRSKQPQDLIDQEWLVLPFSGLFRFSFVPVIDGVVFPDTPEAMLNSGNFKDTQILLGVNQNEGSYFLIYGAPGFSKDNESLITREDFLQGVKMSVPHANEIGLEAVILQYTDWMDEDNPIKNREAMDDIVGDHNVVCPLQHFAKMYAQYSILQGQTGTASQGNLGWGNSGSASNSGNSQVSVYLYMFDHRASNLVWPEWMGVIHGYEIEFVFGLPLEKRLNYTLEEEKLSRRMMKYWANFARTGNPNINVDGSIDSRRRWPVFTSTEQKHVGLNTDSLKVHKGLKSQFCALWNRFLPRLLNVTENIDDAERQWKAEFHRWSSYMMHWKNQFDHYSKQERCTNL

[3] = Antioxidant activity assessed as inhibition of Fe2+-induced thiobarbituric acid reactive substance formation in phospholipids extracted from egg yolk after 1 hr by UV-Vis spectrophotometric method; assay type: functional; method in brief: as §1

CCOC(=O)C1=C(C[Se]C(C)=O)NC(=O)NC1c1ccccc1 (stereo not given)
MDA level [1]: 5.1 nmol
EC50 [2]: 41.2 µM
IC50 (Acetylcholinesterase): 14.2 µM

CCOC(=O)C1=C(C[Se]C(=O)c2cccc(C(=O)[Se]CC3=C(C(=O)OCC)C(c4ccccc4)NC(=O)N3)c2)NC(=O)NC1c1ccccc1 (stereo not given)
MDA level [1]: 3.99 nmol
EC50 [2]: 29.9 µM
IC50 (Acetylcholinesterase): 10.6 µM

CCOC(=O)C1=C(C[Se]C(=O)c2ccc(C)cc2)NC(=O)NC1c1ccc(O)c(OC)c1 (stereo not given)
MDA level [1]: 0.68 nmol
Activity [3]: Dose-dependent effect
EC50 [2]: 8.1 µM
IC50 (Acetylcholinesterase): 13.6 µM

CCOC(=O)C1=C(C[Se]C(=O)c2ccc(C)cc2)NC(=O)NC1c1ccccc1 (stereo not given)
MDA level [1]: 0.46 nmol
Activity [3]: Dose-dependent effect
EC50 [2]: 10.5 µM
IC50 (Acetylcholinesterase): 7.21 µM

CCOC(=O)C1=C(CSC(=O)c2ccc(C)cc2)NC(=O)NC1c1ccccc1 (stereo not given)
MDA level [1]: 3.14 nmol
EC50 [2]: 20.2 µM
IC50 (Acetylcholinesterase): 11.7 µM

c1ccc([Se][Se]c2ccccc2)cc1
MDA level [1]: 2.41 nmol

CCOC(=O)C1=C(C[Se]C(=O)c2ccc(C)cc2)NC(=O)NC1c1ccc(C)cc1 (stereo not given)
MDA level [1]: 0.87 nmol
Activity [3]: Dose-dependent effect
EC50 [2]: 21.2 µM

CCOC(=O)C1=C(C[Se]C(=O)c2ccc(C)cc2)N(C)C(=O)NC1c1cccc([N+](=O)[O-])c1 (stereo not given)
MDA level [1]: 2.29 nmol
EC50 [2]: 32.8 µM

Cc1ccc(C(=O)[Se]Cc2ccccc2)cc1
MDA level [1]: 1.23 nmol
EC50 [2]: 22.4 µM
IC50 (Acetylcholinesterase): 12.9 µM

CCOC(=O)C1=C(C[Se]C(=O)c2ccc(C)cc2)NC(=O)NC1c1ccc(OC)cc1 (stereo not given)
MDA level [1]: 0.77 nmol
Activity [3]: Dose-dependent effect
EC50 [2]: 22.4 µM

O=c1c2ccccc2[se]n1-c1ccccc1
MDA level [1]: 3.22 nmol

CCOC(=O)C1=C(C[Se]C(=O)c2ccc(C)cc2)NC(=O)NC1c1cccc([N+](=O)[O-])c1 (stereo not given)
MDA level [1]: 1.51 nmol
EC50 [2]: 24.5 µM

CCOC(=O)C1=C(C[Se]C(=O)c2ccc(C)cc2)NC(=O)NC1c1cccc2ccccc12 (stereo not given)
MDA level [1]: 1.96 nmol
EC50 [2]: 35.5 µM

Cc1cc(C(C)(C)C)c(O)c(C(C)(C)C)c1 [BUTYLATED HYDROXYTOLUENE]
EC50 [2]: 23.3 µM

CCOC(=O)C1=C(C)NC(=O)NC1c1ccccc1 (stereo not given)
MDA level [1]: 3.03 nmol
EC50 [2]: 15.8 µM
IC50 (Acetylcholinesterase): 9.23 µM

CCOC(=O)C1=C(C[Se]C(=O)c2ccc(C)cc2)NC(=O)NC1c1ccc(N(C)C)cc1 (stereo not given)
MDA level [1]: 3.96 nmol
EC50 [2]: 29.6 µM
